Three compounds from ChEMBL document CHEMBL4145471, “New 1,5 and 2,5-disubstituted tetrazoles-dependent activity towards surface barrier of Candida albicans” (Eur J Med Chem, 2018) can be followed below.

Active and inactive are the calls of the source. The rule behind the calls is not given here.

Assay [1] deals with Candida albicans. The assay is described as follows: Synergistic antifungal activity against Candida albicans ATCC 90028 at 80 ug/ml after 48 hrs in presence of fluconazol by checkerboard assay. The format is functional.
Assay [2] has as its system Candida albicans. The experiment in a line: Ratio of MIC for Candida albicans ATCC 90028 in absence of ergosterol to MIC for Candida albicans ATCC 90028 in presence of ergosterol. The format is functional. An outline of the steps: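 MICs per modified M27-A3 in RPMI with or without ergosterol (final 400 µg/mL, dissolved in 10% DMSO/1% Tween 80 with heating). Inoculum 10³ CFU/mL; tetrazoles and itraconazole tested at 512–1 µg/mL, amphotericin B at 125–0.24 µg/mL. Plates were incubated at 35°C and read at 72 h; MIC was the lowest concentration with no visible growth. Run in triplicate on three days, geometric means.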

In assay [3] the test system is Candida albicans. The assay is described as follows: Antifungal activity against Candida albicans ATCC 90028 after 72 hrs in presence of ergosterol by M27-A3 microdilution method. The format is functional. The following applies: ATCC 90028, 72 h. An outline of the steps: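 Ergosterol-modified M27-A3 assay. Compounds at 512-1 µg/mL serially diluted in RPMI; the 10^3 CFU/mL inoculum is made in RPMI with ergosterol (dissolved in 10% DMSO/1% Tween 80, heated), giving 400 µg/mL ergosterol in the wells. Itraconazole and amphotericin B serve as controls. Plates at 35°C, read after 72 h. MIC is the lowest concentration without visible growth; triplicate on three days, geometric means.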

The subject of assay [4] is Candida albicans. The assay is described as follows: Antifungal activity against Candida albicans ATCC 90028 infected in Galleria mellonella larvae assessed as increase in health score at 16 ug/ml treated for 60 mins post infection measured after 48 hrs. The format is functional, organism-based. An outline of the steps: (§1)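 Larvae (195±17 mg, ethanol-disinfected) were injected with 10 µL C. albicans into the last right proleg. Compound at 16 µg/mL in RPMI (10 µL) went into the last left proleg 30 min or 1 h after infection, or 1 h or 30 min before it. A health index was scored from mobility, cocoon formation, melanization and survival, with monitoring every 24 h for 2 days. Controls were infected and PBS-injected larvae.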

Assay [5] deals with Candida albicans. The experiment in a line: Antifungal activity against Candida albicans ATCC 90028 infected in Galleria mellonella larvae assessed as increase in larvae health score at 16 ug/ml preincubated for 30 mins followed by fungal infection and measured after 18 to 48 hrs. The format is functional, organism-based. An outline of the steps: as §1
For assay [6], the system named is Candida albicans. The assay is described as follows: Induction of early apoptosis in Candida albicans ATCC 90028 biofilms assessed as chromatin condensation at 0.03 ug/ml after 18 hrs by propidium iodide/acridine orange staining based confocal laser scanning microscopic analysis. The format is functional, organism-based. An outline of the steps: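 Caco-2-free model: the TR146 epithelial layer, 21 days post-seeding on filter inserts, was inoculated with 1.0–1.2×10^5/mL log-phase ATCC 90028 yeast. Biofilms were treated at 256, 16 or 0.0313 µg/mL for 18–48 h at 37°C in 5% CO2 and washed with PBS. Unfixed cells were stained with propidium iodide (5 µg/mL) and acridine orange, then imaged by confocal laser scanning microscopy.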

The test system of assay [7] is Candida albicans. The assay is described as follows: Induction of apoptosis in Candida albicans ATCC 90028 biofilms assessed as detection of DNA ladder at 256 ug/ml after 10 mins by […]. The format is functional, organism-based.
The subject of assay [8] is Candida albicans. The experiment in a line: Antifungal activity against Candida albicans ATCC 90028 infected in Galleria mellonella larvae assessed as increase in larvae health score at 16 ug/ml treated for 30 mins post infection and measured after 18 to 48 hrs. The format is functional, organism-based. In outline:
as §1

Assay [9] relates to Candida albicans. The assay is described as follows: Antifungal activity against Candida albicans ATCC 90028 infected in Galleria mellonella larvae assessed as survival at 16 ug/ml treated for 30 to 60 mins post infection. The format is functional. An outline of the steps: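 Larvae (195±17 mg, ethanol-disinfected) injected with 10 µL C. albicans suspension into last right proleg; single 10 µL dose (16 µg/mL in RPMI, diluted from 1600 µg/mL stock) into last left proleg 30 min or 1 h later. Controls: infected untreated and PBS-injected. Survival monitored every 24 h for 2 days; health index scored. At least three independent experiments.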

Assay [10] deals with Candida albicans. The experiment in a line: Antifungal activity against Candida albicans ATCC 90028 infected in Galleria mellonella larvae assessed as increase in larvae survival at 16 ug/ml preincubated for 30 to 60 mins followed by fungal infection and measured every 24 hrs for 2 days. The format is functional, organism-based. An outline of the steps: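 G. mellonella larvae (195±17 mg, ethanol-disinfected) were given 10 µL C. albicans suspension into the last right proleg. A single 10 µL dose at 16 µg/mL in RPMI (diluted from 1600 µg/mL stock) went into the last left proleg, either 30 min or 1 h after infection or 1 h or 30 min before it. Survival was checked every 24 h for 2 days. Untreated infected larvae and PBS-injected larvae served as controls; ≥3 independent experiments, mean±SEM.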

Assay [11] has as its system Candida albicans. The assay is described as follows: Antifungal activity against Candida albicans ATCC 90028 infected in Galleria mellonella larvae assessed as increase in health score at 16 ug/ml treated for 60 mins post infection measured after 18 hrs. The format is functional, organism-based.

In general, MIC refers to the least concentration at which growth counts as inhibited.

Take `Cc1ccc(-c2nnn(CCCN3CCOCC3)n2)cc1`: in the assay on Candida albicans [1], the “fractional inhibitory concentration index (FICI)” value was >1.
On to `ClCCCn1nnnc1-c1ccccc1Cl`, for which the Ratio in the assay on Candida albicans [2] turned out to be 2.
In the case of `CCOC(=O)CCn1nnc(-c2ccccc2)n1`, the minimal inhibitory concentration (MIC) in the assay with Candida albicans [3] is 64 µg/mL. The result in the assay on Candida albicans [4] and with Candida albicans [7] was inactive. In addition, the outcome in the assay with Candida albicans [5], in the assay with Candida albicans [6], in the assay with Candida albicans [8], with Candida albicans [10] and with Candida albicans [11] was Active. Also, the Survival entry with Candida albicans [9] is “<=18 hr”.
